Data reported in ChEMBL document CHEMBL1134563, “Synthesis, mechanism of action, and antiviral activity of a new series of covalent mechanism-based inhibitors of S-adenosyl-L-homocysteine hydrolase” (J Med Chem, 2001).
pEC50, pKi: −log10 of the molar value. In brackets after ≈: the same amount, converted by molar mass.

Key:
HEL [1] = assay: Effective concentration required to inhibit Thymidine kinase deficient (TK-) Varicella-Zoster virus-induced cytopathicity by 50% in YS/R strain HEL cell lines; type: functional, cell-based; conditions: Homo sapiens
HEL [2] = assay: Effective concentration required to inhibit Thymidine kinase deficient (TK-) Varicella-Zoster virus-induced cytopathicity by 50% in 07/01 strain HEL cell lines; type: functional, cell-based; conditions: Homo sapiens
HEL [3] = assay: Minimum inhibitory concentration required to elicit microscopically visible cell morphology in HEL cell lines; type: functional; conditions: Homo sapiens
HEL [4] = assay: Effective concentration required to inhibit thymidine kinase (TK+) Varicella-Zoster virus-induced cytopathicity by 50% in OKA strain HEL cell lines; type: functional, cell-based; conditions: Homo sapiens
HEL [5] = assay: Effective concentration required to inhibit thymidine kinase (TK+) Varicella-Zoster virus-induced cytopathicity by 50% in YS strain HEL cell lines; type: functional, cell-based; conditions: Homo sapiens
HeLa [6] = assay: Effective concentration required to inhibit Coxsackie virus B4-induced cytopathicity by 50% in HeLa cell lines; type: functional, cell-based; conditions: Homo sapiens
Vero [7] = assay: Minimum inhibitory concentration required to elicit microscopically visible cell morphology in Vero cell lines; type: functional; conditions: Chlorocebus sabaeus
Vero [8] = assay: Effective concentration required to inhibit respiratory synaptial (RSV) virus-induced cytopathicity by 50% in Vero cell lines; type: functional, cell-based; conditions: Chlorocebus sabaeus
HeLa [9] = assay: Effective concentration required to inhibit vesicular stomatitis virus (VSV)-induced cytopathicity by 50% in HeLa cell lines; type: functional, cell-based; conditions: Homo sapiens
Vero [10] = assay: Effective concentration required to inhibit reovirus-induced cytopathicity by 50% in Vero cell lines; type: functional, cell-based; conditions: Chlorocebus sabaeus
HeLa [11] = assay: Effective concentration required to inhibit respiratory synaptial (RSV) virus-induced cytopathicity by 50% in HeLa cell lines; type: functional, cell-based; conditions: Homo sapiens
HeLa [12] = assay: Minimum inhibitory concentration required to elicit microscopically visible cell morphology in HeLa cell lines; type: functional; conditions: Homo sapiens
Vero [13] = assay: Effective concentration required to inhibit parainfluenza-3 virus-induced cytopathicity by 50% in Vero cell lines; type: functional, cell-based; conditions: Chlorocebus sabaeus
Vero [14] = assay: Effective concentration required to inhibit Punta Toro virus-induced cytopathicity by 50% in Vero cell lines; type: functional, cell-based; conditions: Chlorocebus sabaeus
E6SM [15] = assay: Effective concentration required to inhibit Herpes simplex virus-1 (HSV-1) induced cytopathicity by 50% in E6SM cell lines; type: functional, cell-based; conditions: Homo sapiens
HEL [16] = assay: Effective concentration required to inhibit cytomegalo virus-induced cytopathicity by 50% in Davis-169 strain HEL cell lines; type: functional, cell-based; conditions: Homo sapiens
E6SM [17] = assay: Effective concentration required to inhibit Herpes simplex virus-2 (HSV-2) induced cytopathicity by 50% in E6SM cell lines; type: functional, cell-based; conditions: Homo sapiens
E6SM [18] = assay: Minimum inhibitory concentration required to elicit microscopically visible cell morphology in E6SM cell lines; type: functional; conditions: Homo sapiens
HEL [19] = assay: Effective concentration required to inhibit cytomegalo virus-induced cytopathicity by 50% in AD-169 strain HEL cell lines; type: functional, cell-based; conditions: Homo sapiens
E6SM [20] = assay: Effective concentration required to inhibit Vaccinia virus-induced cytopathicity by 50% in E6SM cell lines; type: functional, cell-based; conditions: Homo sapiens
Vero [21] = assay: Effective concentration required to inhibit Junin virus-induced cytopathicity by 50% in Vero cell lines; type: functional, cell-based; conditions: Chlorocebus sabaeus
Adenosylhomocysteinase [22] = target: T1, Adenosylhomocysteinase (Homo sapiens, UniProt P23526)
Target sequence in this assay (P23526 2-432 limits assumed): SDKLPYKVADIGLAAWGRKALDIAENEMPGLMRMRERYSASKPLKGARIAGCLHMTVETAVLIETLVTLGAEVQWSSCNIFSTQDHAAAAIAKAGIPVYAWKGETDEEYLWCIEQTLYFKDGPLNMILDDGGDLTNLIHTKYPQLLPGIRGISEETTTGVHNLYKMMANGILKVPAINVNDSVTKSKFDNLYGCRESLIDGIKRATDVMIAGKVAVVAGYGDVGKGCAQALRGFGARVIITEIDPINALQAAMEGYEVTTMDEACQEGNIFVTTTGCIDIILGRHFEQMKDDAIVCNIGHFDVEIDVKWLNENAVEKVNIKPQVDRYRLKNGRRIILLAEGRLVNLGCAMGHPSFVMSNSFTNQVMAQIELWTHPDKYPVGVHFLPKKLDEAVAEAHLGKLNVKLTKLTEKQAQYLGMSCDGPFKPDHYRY

Adenosylhomocysteinase [23] = target: T1, Adenosylhomocysteinase; remark: listed apart in the source
Target sequence in this assay (P23526 2-432 limits assumed): as above

HeLa [24] = assay: Effective concentration required to inhibit respiratory synaptial(RSV) virus-induced cytopathicity by 50% in HeLa cell lines; type: functional, cell-based; conditions: Homo sapiens
Vero [25] = assay: Effective concentration required to inhibit Sindbis virus-induced cytopathicity by 50% in Vero cell lines; type: functional, cell-based; conditions: Chlorocebus sabaeus
E6SM [26] = assay: Effective concentration required to inhibit Herpes simplex virus-1(HSV-1) / […] kinase deficient (TK-)B2006 / VMW1837 induced cytopathicity by 50% in E6SM cell lines; type: functional, cell-based; conditions: Homo sapiens
Vero [27] = assay: Effective concentration required to inhibit PuntaToro virus-induced cytopathicity by 50% in Vero cell lines; type: functional, cell-based; conditions: Chlorocebus sabaeus
Adenosylhomocysteinase [28] = target: T1, Adenosylhomocysteinase; remark: listed apart in the source
Target sequence in this assay (P23526 2-432 limits assumed): as above

Adenosylhomocysteinase [29] = target: T1, Adenosylhomocysteinase; assay: Inhibition of purified recombinant human placental S-adenosyl-homocysteine hydrolase
In short: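 Enzyme preincubated at 37 °C in assay buffer with inactivator (5-40 µM). Residual activity was read over time in the synthetic direction from the formation of [8-14C]-AdoHcy, using 10 µM [8-14C]-Ado, 5 mM D,L-Hcy, 20 mM potassium phosphate pH 7.5, 1 mg/mL BSA and 1 mM EDTA, 10 min at 37 °C. Reaction stopped with HCl; Ado/AdoHcy separated on Cellex P.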
Target sequence in this assay (P23526 whole entry): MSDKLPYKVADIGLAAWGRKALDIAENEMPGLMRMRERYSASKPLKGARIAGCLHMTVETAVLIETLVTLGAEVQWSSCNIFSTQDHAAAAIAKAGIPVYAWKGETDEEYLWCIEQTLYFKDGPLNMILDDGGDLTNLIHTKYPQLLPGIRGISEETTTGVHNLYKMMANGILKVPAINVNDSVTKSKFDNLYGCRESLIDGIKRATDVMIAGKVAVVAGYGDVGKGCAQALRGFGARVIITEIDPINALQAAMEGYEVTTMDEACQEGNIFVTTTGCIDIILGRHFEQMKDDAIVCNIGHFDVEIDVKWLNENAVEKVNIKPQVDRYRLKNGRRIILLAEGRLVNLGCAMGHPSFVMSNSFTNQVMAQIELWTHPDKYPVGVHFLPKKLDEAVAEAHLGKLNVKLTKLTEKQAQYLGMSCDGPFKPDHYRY

E6SM [30] = assay: Effective concentration required to inhibit vesicular stomatitis virus(VSV) -induced cytopathicity by 50% in E6SM cell lines; type: functional, cell-based; conditions: Homo sapiens
Vero [31] = assay: Effective concentration required to inhibit Tacaribe virus-induced cytopathicity by 50% Vero cell lines; type: functional, cell-based; conditions: Chlorocebus sabaeus
[32] = half life of enzyme inactivation at 15 uM; type: functional
In short: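 Recombinant human placental AdoHcy hydrolase was preincubated with inhibitor (5-40 µM range) in assay buffer at 37 °C. Residual activity was read at set times in the synthetic direction: [8-14C]-AdoHcy formation from 10 µM [8-14C]-Ado plus 5 mM D,L-Hcy, in 20 mM K phosphate pH 7.5, 1 mg/mL BSA, 1 mM EDTA, for 10 min at 37 °C. HCl stopped the reaction, and products were separated on Cellex P.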

HEL [33] = assay: Effective concentration required to inhibit cytomegalo virus(CMV) -induced cytopathicity by 50% in AD-169 strain HEL cell lines; type: functional, cell-based; conditions: Homo sapiens

Row | Structure (SMILES) | pEC50 (HEL [1]) | pEC50 (HEL [2]) | MIC (HEL [3]) [µM] | pEC50 (HEL [4]) | pEC50 (HEL [5]) | pEC50 (HeLa [6]) | pEC50 (Vero [8]) | pEC50 (HeLa [9]) | pEC50 (Vero [10]) | MIC (HeLa [12]) [µM] | pEC50 (Vero [13]) | pEC50 (E6SM [15]) | pEC50 (HEL [16]) | pEC50 (E6SM [17]) | MIC (E6SM [18]) [µM] | pEC50 (E6SM [20]) | pEC50 (HeLa [24]) | pEC50 (E6SM [26]) | pEC50 (Vero [27]) | pEC50 (E6SM [30]) | further results
1 | Nc1nc2c(ncn2COCCO)c(=O)[nH]1 [ACYCLOVIR] | 4.20 | 4.39 | > 150 | 5.34 | 5.39 |  |  |  |  |  |  |  |  |  |  |  |  |  |  |  | 
2 | Nc1ncnc2c1ncn2C[C@H](O)CO [(S)-DHPA] |  |  |  |  |  | 3.64 | < 2.70 | 3.64 | 4.35 | > 2000 | 3.64 |  |  |  |  |  |  |  |  |  | MIC (Vero [7]): > 2000 µM; pEC50 (HeLa [11]): 2.70; pEC50 (Vero [14]): < 2.70
3 | Nc1nc2c(ncn2COC(CO)CO)c(=O)[nH]1 [GANCICLOVIR] |  |  | > 150 |  |  |  |  | < 4.00 |  |  |  | 8.92 | 4.93 | 8.92 | > 1600 | < 4.00 |  |  |  |  | pEC50 (HEL [19]): 5.11
4 | C=C=CSC[C@H]1OC(n2cnc3c(N)ncnc32)[C@H](O)[C@@H]1O (stereo partly drawn) | < 3.70 | 4.06 | > 200 | < 3.70 | < 3.70 | < 3.22 | < 3.60 | < 3.60 | < 3.42 | 1240 (≈ 398 µg/mL) | < 3.21 | 3.60 | < 3.70 | < 3.60 | 1240 (≈ 398 µg/mL) | 5.72 | < 3.60 | 3.82 | < 3.21 | < 3.60 | pEC50 (Vero [21]): < 3.70; K inact (Adenosylhomocysteinase [22]): 0.12 min⁻¹; NADH content (Adenosylhomocysteinase [23]): 0.3; pEC50 (Vero [25]): < 3.70; NAD+ content (Adenosylhomocysteinase [28]): 0.7; pEC50 (HEL [19]): < 3.70; pKi (Adenosylhomocysteinase [29]): 4.80; pEC50 (Vero [31]): < 3.70; T1/2 [32]: 7 min
5 | CC#CSC[C@H]1OC(n2cnc3c(N)ncnc32)[C@H](O)[C@@H]1O (stereo partly drawn) | 3.70 | 3.70 | > 200 | < 3.70 | < 3.70 | < 3.92 | < 2.91 | < 2.91 | < 3.92 | > 1240 | < 3.92 | 3.60 | < 3.70 | 3.21 | 1240 (≈ 398 µg/mL) | 4.31 | < 3.60 | < 3.60 | < 3.92 | < 3.60 | pEC50 (Vero [21]): < 3.70; K inact (Adenosylhomocysteinase [22]): 0.062 min⁻¹; NADH content (Adenosylhomocysteinase [23]): 0.32; pEC50 (Vero [25]): < 4.40; NAD+ content (Adenosylhomocysteinase [28]): 0.68; pEC50 (HEL [19]): < 3.70; pKi (Adenosylhomocysteinase [29]): 4.80; pEC50 (Vero [31]): < 3.70; T1/2 [32]: 7 min
6 | C#CCSC[C@H]1OC(n2cnc3c(N)ncnc32)[C@H](O)[C@@H]1O (stereo partly drawn) | 3.90 | 3.81 | > 200 | < 3.70 | < 3.70 | < 3.92 | < 3.60 | < 3.60 | < 3.92 | 1240 (≈ 398 µg/mL) | < 3.92 | < 3.60 | < 3.70 | < 3.60 | 1240 (≈ 398 µg/mL) | < 3.60 | < 3.60 | < 3.60 | < 3.92 | < 3.60 | pEC50 (Vero [21]): < 3.70; K inact (Adenosylhomocysteinase [22]): 0.0074 min⁻¹; NADH content (Adenosylhomocysteinase [23]): 1; pEC50 (HEL [33]): < 3.70; pEC50 (Vero [25]): < 4.40; NAD+ content (Adenosylhomocysteinase [28]): 0; pKi (Adenosylhomocysteinase [29]): 4.35; pEC50 (Vero [31]): < 3.70; T1/2 [32]: 19 min
7 | NC(=O)c1ncn([C@@H]2O[C@H](CO)[C@@H](O)[C@H]2O)n1 [RIBAVIRIN] |  |  |  |  |  | < 3.49 | < 2.80 | 3.00 | 4.40 | > 1600 | 3.71 | 3.49 |  | 3.49 | > 1600 | 4.19 | 5.82 | 8.30 | 4.40 | 4.40 | 
